Laboratory results: ChEMBL document CHEMBL1131463, “Identification and initial structure-activity relationships of (R)-5-(2-azetidinylmethoxy)-2-chloropyridine (ABT-594), a potent, orally active, non-opiate analgesic agent acting via neuronal nicotinic acetylcholine receptors” (J Med Chem, 1998)
The source made the active and inactive calls.

How the values were obtained:
[1] = target: T1, Neuronal acetylcholine receptor subunit alpha-3 (Homo sapiens, UniProt P32297); test: Intrinsic activity against human sympathetic ganglionic type nAChRs in IMR-32 cells containing alpha-3 subtype; assay type: functional, cell-based
Summary of the method: (§1)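 86Rb+ efflux measured in the human neuroblastoma line IMR-32 (ganglionic-like, α3-containing nAChRs). Intrinsic activity is the maximum response as percent of the response to 100 μM (S)-nicotine. Values are means ± SEM, n ≥ 3.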

[2] = target: Acetylcholine receptor subunit alpha (Torpedo californica, UniProt P02710); test: Compound was evaluated for its ability to displace [125 I]alpha-bungarotoxin (alpha-BgT) from torpedo alpha1-beta1-[…] electroplax
Summary of the method: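 Displacement of [125I]-α-bungarotoxin from Torpedo electroplax membranes (α1β1γδ). Ki values are means ± SEM, n ≥ 3.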

[3] = target: T1, Neuronal acetylcholine receptor subunit alpha-3; test: Functional activation of human sympathetic ganglionic type nAChRs in IMR-32 cells containing alpha-3 subtype; assay type: cell-based; summary of the method: as §1
[4] = target: T2, Neuronal acetylcholine receptor subunit alpha-7 (Homo sapiens, UniProt P36544); test: Compound was evaluated for its ability to displace [125I]alpha-bungarotoxin (alpha-BgT) from K28 cells expressing human Nicotinic acetylcholine receptor alpha7; assay type: cell-based
Summary of the method: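 Displacement of [125I]-α-bungarotoxin from K28 cells expressing human α7 homomers. Ki values are means ± SEM, n ≥ 3.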

[5] = target: T2, Neuronal acetylcholine receptor subunit alpha-7; test: Compound was evaluated for functional activation from channel currents at human Nicotinic acetylcholine receptor alpha-7 expressed in oocytes.; assay type: cell-based, Oocyte
Mus musculus [6] = species on record: Mus musculus; test: Compound was evaluated for the analgesic activity by mouse hotplate assay at the doses of 0.62 and 6.2; No significant effect observed at the doses tested; assay type: functional, organism-based
K177 cell line = test: Compound was evaluated for functional activation to [86Rb+] efflux from human K177 cells expressing recombinant alpha4-beta2 receptors.; assay type: cell-based
Summary of the method: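 86Rb+ efflux measured from K177 cells expressing recombinant human α4β2 receptors. Intrinsic activity is given as percent of the maximal response to 100 μM (S)-nicotine. Values are means ± SEM, n ≥ 3.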

[7] = target: Neuronal acetylcholine receptor; alpha4/beta2 (Homo sapiens, UniProt P17787+P43681); test: Compound was evaluated for its ability to displace [3H]cytisine from K177 cells expressing human Nicotinic acetylcholine receptor alpha4-beta2; assay type: cell-based
Summary of the method: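 Displacement of [3H]cytisine from K177 cells expressing human α4β2 nAChRs. Ki values are means ± SEM, n ≥ 3.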

Mus musculus [8] = species on record: Mus musculus; test: Compound was evaluated for the analgesic activity by mouse hotplate assay at the dose 0.1; No significant effect observed at the doses tested; assay type: functional, organism-based
[9] = target: Neuronal acetylcholine receptor; test: Compound was evaluated for its ability to displace [3H]-cytisine binding from high-affinity Nicotinic acetylcholine receptor in rat brain (principally the alpha4-beta2 nAChR subtype); assay type: tissue-based
Summary of the method: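 Displacement of [3H]cytisine from rat whole-brain membranes, principally α4β2 sites.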

Mus musculus [10] = species on record: Mus musculus; test: Minimum peroral effective dose for analgesic activity was determined by mouse hot plate assay; assay type: functional
Summary of the method: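 Mouse hot plate at 55 °C with 8 mice per dose. Drug in 0.9% saline was given po, 10 mL/kg, 30 min before testing, over a range of 0.19–6.2 μmol/kg. MED is the lowest dose that increases latency to the tenth jump versus saline, with a 180 s cutoff.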

Canis familiaris [11] = test: Compound was evaluated for increase in diastolic blood pressure (BP) in dog at 10 nM/Kg when administered intravenously; assay type: functional, Canis lupus familiaris, Artery
Summary of the method: (§2)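 Male beagle dogs under pentobarbital anesthesia (35 mg/kg iv, then 5 mg/kg/h iv infusion), ventilated with room air. Blood pressure was recorded by a micromanometer catheter passed via the carotid artery into the left ventricle.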

Mus musculus [12] = species on record: Mus musculus; test: Compound was evaluated for the analgesic activity by mouse hotplate assay at the doses of 0.062 and 0.62; assay type: functional
Mus musculus [13] = test: Minimum intraperitoneal effective dose for abdominal constriction in mouse; assay type: functional, Abdomen
Summary of the method: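 Mice, 10 per dose group, received compound ip in 0.9% saline, 10 mL/kg, 30 min before ip phenyl-p-quinone (68 μmol/kg in 5% EtOH). Writhing was scored over a 10-min window starting 5 min after the irritant. The read-out was the reduction in the number of responders versus the saline group.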

[14] = Compound was evaluated for functional activation to [86Rb+] efflux From human medulloblastoma cell line TE671 expressing recombinant alpha-1-beta-1-gamma delta receptors.; conditions: TE-671
Summary of the method: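 86Rb+ efflux measured from the human medulloblastoma line TE671. Intrinsic activity is given as percent of the maximal response to 1 mM (S)-nicotine. Values are means ± SEM, n ≥ 3.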

Canis familiaris [15] = test: Compound was evaluated for increase in heart rate (HR) in dog at 10 nM/Kg when administered intravenously; assay type: functional, Canis lupus familiaris; summary of the method: as §2

T1 sequence (P32297 whole entry): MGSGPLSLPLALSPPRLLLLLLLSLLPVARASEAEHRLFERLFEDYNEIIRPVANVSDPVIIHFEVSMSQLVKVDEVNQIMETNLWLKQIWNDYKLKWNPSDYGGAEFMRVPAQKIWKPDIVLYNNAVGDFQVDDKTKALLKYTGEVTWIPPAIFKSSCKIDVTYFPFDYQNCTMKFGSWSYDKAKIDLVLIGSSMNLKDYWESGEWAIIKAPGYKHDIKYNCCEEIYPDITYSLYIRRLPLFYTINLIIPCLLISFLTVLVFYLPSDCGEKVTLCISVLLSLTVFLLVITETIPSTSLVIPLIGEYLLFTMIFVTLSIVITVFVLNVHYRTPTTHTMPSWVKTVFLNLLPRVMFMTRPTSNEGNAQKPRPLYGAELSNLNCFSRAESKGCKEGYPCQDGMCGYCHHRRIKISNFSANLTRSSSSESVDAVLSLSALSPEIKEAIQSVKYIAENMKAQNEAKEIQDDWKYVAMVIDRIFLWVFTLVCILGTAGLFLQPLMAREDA
T2 sequence (P36544 whole entry): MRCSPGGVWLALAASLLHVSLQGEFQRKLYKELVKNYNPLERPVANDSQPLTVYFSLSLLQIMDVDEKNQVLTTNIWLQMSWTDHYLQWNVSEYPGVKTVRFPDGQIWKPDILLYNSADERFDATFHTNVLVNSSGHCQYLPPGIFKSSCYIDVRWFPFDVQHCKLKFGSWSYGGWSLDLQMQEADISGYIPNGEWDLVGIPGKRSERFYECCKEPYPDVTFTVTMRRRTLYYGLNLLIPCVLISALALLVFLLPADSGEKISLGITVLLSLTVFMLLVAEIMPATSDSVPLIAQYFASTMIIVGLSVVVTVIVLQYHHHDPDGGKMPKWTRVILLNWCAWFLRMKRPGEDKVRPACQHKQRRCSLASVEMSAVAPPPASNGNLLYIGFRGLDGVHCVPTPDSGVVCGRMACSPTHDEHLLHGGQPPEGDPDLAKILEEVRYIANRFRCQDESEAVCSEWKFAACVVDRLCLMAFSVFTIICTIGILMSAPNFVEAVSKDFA
Sequence of Acetylcholine receptor subunit alpha (P02710 whole entry): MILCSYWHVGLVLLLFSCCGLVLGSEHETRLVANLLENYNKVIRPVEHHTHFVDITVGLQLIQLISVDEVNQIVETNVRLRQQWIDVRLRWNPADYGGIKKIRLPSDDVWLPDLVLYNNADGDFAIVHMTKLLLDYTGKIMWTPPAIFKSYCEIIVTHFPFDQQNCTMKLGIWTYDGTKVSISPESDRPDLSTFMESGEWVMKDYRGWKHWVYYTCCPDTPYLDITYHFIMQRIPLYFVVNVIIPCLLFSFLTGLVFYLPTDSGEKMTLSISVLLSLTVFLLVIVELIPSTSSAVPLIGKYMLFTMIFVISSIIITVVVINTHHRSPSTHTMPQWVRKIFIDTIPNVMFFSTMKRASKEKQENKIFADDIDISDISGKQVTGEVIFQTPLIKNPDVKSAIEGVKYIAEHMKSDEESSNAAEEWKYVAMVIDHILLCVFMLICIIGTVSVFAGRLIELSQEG
Sequence of Neuronal acetylcholine receptor; alpha4/beta2 (P17787 whole entry): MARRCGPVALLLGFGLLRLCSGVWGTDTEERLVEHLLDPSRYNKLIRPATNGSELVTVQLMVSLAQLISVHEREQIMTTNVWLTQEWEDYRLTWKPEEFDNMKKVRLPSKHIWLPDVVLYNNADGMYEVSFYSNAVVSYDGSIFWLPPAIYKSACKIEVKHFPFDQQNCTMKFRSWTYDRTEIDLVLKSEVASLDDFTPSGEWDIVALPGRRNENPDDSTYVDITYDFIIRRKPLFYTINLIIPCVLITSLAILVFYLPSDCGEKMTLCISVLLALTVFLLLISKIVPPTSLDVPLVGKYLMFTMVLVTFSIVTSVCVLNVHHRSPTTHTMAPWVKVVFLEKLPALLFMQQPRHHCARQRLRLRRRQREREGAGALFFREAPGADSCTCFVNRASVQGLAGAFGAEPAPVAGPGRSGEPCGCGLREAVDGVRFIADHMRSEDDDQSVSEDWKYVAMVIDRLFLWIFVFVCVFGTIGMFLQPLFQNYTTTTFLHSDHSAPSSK
Sequence of Neuronal acetylcholine receptor; alpha4/beta2 (P43681 whole entry): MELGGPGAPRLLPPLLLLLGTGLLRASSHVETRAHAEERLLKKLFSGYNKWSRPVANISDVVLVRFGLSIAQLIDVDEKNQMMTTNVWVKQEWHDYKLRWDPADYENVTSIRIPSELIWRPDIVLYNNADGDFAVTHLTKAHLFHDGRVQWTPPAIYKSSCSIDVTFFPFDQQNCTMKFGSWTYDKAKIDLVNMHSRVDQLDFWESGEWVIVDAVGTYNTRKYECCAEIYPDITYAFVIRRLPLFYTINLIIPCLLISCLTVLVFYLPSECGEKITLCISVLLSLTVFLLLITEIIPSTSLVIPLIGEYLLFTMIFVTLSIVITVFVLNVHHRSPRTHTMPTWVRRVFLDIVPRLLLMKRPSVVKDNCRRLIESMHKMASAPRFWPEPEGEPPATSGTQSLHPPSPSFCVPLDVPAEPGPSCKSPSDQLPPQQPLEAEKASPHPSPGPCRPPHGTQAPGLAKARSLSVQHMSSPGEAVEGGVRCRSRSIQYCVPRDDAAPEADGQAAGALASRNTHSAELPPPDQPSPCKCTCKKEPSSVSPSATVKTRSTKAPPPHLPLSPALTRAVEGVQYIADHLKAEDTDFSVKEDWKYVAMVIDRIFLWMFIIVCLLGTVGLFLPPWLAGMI

| SMILES | IA [1] | Ki [2] | EC50 [3] | MED (Mus musculus [6]) | Ki [9] | other results |
| --- | --- | --- | --- | --- | --- | --- |
| c1cncc(OC[C@H]2CCN2)c1 | 116% | 384 nM | 1100 nM | inactive | – | Ki [4]: 1270 nM; EC50 [5]: 36000 nM |
| c1cncc(OC[C@@H]2CCN2)c1 | 113% | 314 nM | 700 nM | inactive | – | EC50 (K177 cell line; Homo sapiens, K177): 700 nM; Ki [7]: 0.04 nM |
| Clc1ccc(C2CC3CCC2N3)cn1 (racemic) | 156% | – | – | – | – | MED (Mus musculus [8]): inactive |
| Clc1ccc(OC[C@H]2CCCN2)cn1 | 110% | – | 500 nM | inactive | 0.09 nM | – |
| Clc1ccc(OC[C@@H]2CCCN2)cn1 | 104% | – | 1190 nM | inactive | 0.45 nM | – |
| Clc1ccc(OCC2CCN2)cn1 (single isomer, unassigned) [TEBANICLINE] | 116% | 10000 nM | 200 nM | – | 0.04 nM | MED (Mus musculus [10]): 6.2 µM/kg; EC50 (K177 cell line; k177): 270 nM; BP (Canis familiaris [11]): 23.2 mmHg; MED (Mus musculus [12]): 0.62 µM/kg; Ki [4]: 2060 nM; EC50 [5]: 56000 nM; MED (Mus musculus [13]): 0.19 µM/kg; EC50 [14]: 36000 nM; Ki [7]: 0.055 nM; HR (Canis familiaris [15]): 7.8 beats min-1 |
| CN1CC[C@H]1COc1ccc(Cl)nc1 | 43% | – | 28900 nM | inactive | 1.6 nM | – |
